From ChEMBL document CHEMBL1157856, “Novel quinoline and naphthalene derivatives as potent antimycobacterial agents” (2010) come the findings set out here.

Each structure is given as a SMILES string.

Holding throughout (assay type): functional
The test system of assay [1] is U-937. Description: Cytotoxicity against human U937 cells assessed as cell viability at 1 ug/ml after 72 hrs by MTT assay. Conditions: U-937, 72 h, read-out: Activity. Put shortly: (§1)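 U937 human monocytic cells seeded at 1 × 10⁵ cells/mL and allowed to adhere for 1 h at 37 °C under 5% CO₂. Non-adherent cells were rinsed off with RPMI 1640. Adherent cells were exposed in triplicate to compound, medium alone (live control) or 3% Tween 20 (dead control). MTT (5 mg/mL stock in PBS) was added for 3 h at 37 °C. Formazan was dissolved in 0.4 M HCl/isopropanol and A600 read. Values given as percent viability.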

The test system of assay [2] is U-937. Kind of assay: Cytotoxicity against human U937 cells assessed as cell viability at 10 ug/ml after 24 hrs by MTT assay. Conditions: U-937, 24 h, read-out: Activity. In outline: as §1
The subject of assay [3] is U-937. Description: Cytotoxicity against human U937 cells assessed as cell viability at 10 ug/ml after 72 hrs by MTT assay. Conditions: U-937, 72 h, read-out: Activity. In outline: as §1
For assay [4], the system named is U-937. Description: Cytotoxicity against human U937 cells assessed as cell viability at 1 ug/ml after 24 hrs by MTT assay. Conditions: U-937, 24 h, read-out: Activity. In outline:
as §1
A general note: Tetrazolium assays rely on reduction of a dye to a coloured formazan, in cell work by metabolically active cells.

The subject of assay [5] is Mycobacterium tuberculosis. Kind of assay: Antimycobacterial activity against Mycobacterium tuberculosis H37Rv at 6.25 ug/ml by BACTEC 460. Conditions: for inhibition at 6.25 µg/mL: Mycobacterium tuberculosis, H37Rv.

`COc1ccccc1N1CCN(CC(O)COC(c2ccccc2)c2cccc3ccccc23)CC1` (stereo unspecified): the figures for the viability at 1 µg/mL with U-937 [1] and in the assay on U-937 [4] were 64% and 81%, respectively. The viability at 10 µg/mL was determined as 81% in the assay on U-937 [2] and 62% in the assay on U-937 [3]. Also, 6.25 µg/mL produced 90% inhibition in assay [5]. In the case of `OC(COC(c1ccccc1)c1cccc2ccccc12)CN1CCN(c2cccc(C(F)(F)F)c2)CC1` (stereo unspecified), the inhibition (in general, how much of the control response was suppressed) at 6.25 µg/mL in assay [5] worked out at 11%. Compound `Cc1cc(C(OCC(O)CN(C)CCO)c2ccncc2)c2cc(Br)ccc2n1` (stereo unspecified) came in with an inhibition at 6.25 µg/mL in assay [5] of 13%. As for `Cc1cc(C(OCC(O)CNc2nnn[nH]2)c2ccncc2)c2cc(Br)ccc2n1` (stereo unspecified), in assay [5], 6.25 µg/mL produced 20% inhibition. The same measure, in the same setting: the figure for `OC(COC(c1ccccc1)c1cccc2ccccc12)CN1CCN(c2ccc(Cl)c(Cl)c2)CC1` (stereo unspecified) is 4%. With `OC(COC(c1ccccc1)c1cccc2ccccc12)CN1CCN(Cc2ccccc2)CC1` (stereo unspecified), the viability at 1 µg/mL worked out at 71% with U-937 [1] and 77% with U-937 [4]. The viability at 10 µg/mL with U-937 [2] turned out to be 77%; in the assay with U-937 [3], 74%. The compound also displayed an inhibition at 6.25 µg/mL in assay [5] of 91%. For `Cc1cc(C(OCC(O)CNCCN)c2ccncc2)c2cc(Br)ccc2n1` (stereo unspecified), in assay [5], at 6.25 µg/mL the inhibition was 5%. On to `COc1cccc(N2CCN(CC(O)COC(c3ccccc3)c3cccc4ccccc34)CC2)c1` (stereo unspecified), for which the viability at 1 µg/mL in the assay with U-937 [1] and with U-937 [4] was 100% each time. Further, the viability at 10 µg/mL stood at 82% with U-937 [2] and 63% in the assay on U-937 [3]. This compound also showed an inhibition at 6.25 µg/mL in assay [5] of 99%. In turn, `Cc1cc(C(OCC(O)Cn2ccnc2)c2ccncc2)c2cc(Br)ccc2n1` (stereo unspecified) yielded an inhibition at 6.25 µg/mL in assay [5] of 7%.

`Cc1cc(C(OCC(O)Cn2cncn2)c2ccncc2)c2cc(Br)ccc2n1` (stereo unspecified) had an inhibition at 6.25 µg/mL in assay [5] of 10%.

`Cc1cc(C(OCC(O)Cn2cccn2)c2ccncc2)c2cc(Br)ccc2n1` (stereo unspecified) displayed an inhibition at 6.25 µg/mL in assay [5] of 9%. Same read-out and setting: the figure for `Cc1cc(C(OCC(O)CN2CCN(c3ccccn3)CC2)c2ccncc2)c2cc(Br)ccc2n1` (stereo unspecified) is 4%; for `Cc1cc(C(OCC(O)Cn2ccc(C)n2)c2ccncc2)c2cc(Br)ccc2n1` (stereo unspecified) it is 8%. In the case of `OC(COC(c1ccccc1)c1cccc2ccccc12)CN1CCN(C(c2ccccc2)c2ccccc2)CC1` (stereo unspecified), the viability at 1 µg/mL is 79% in the assay on U-937 [1] and 93% in the assay on U-937 [4]. The viability at 10 µg/mL stood at 74% with U-937 [2] and 70% with U-937 [3]. The inhibition at 6.25 µg/mL in assay [5] came out at 98%. In assay [5], `OC(COC(c1ccccc1)c1cccc2ccccc12)CN1CCN(c2ccccn2)CC1` (stereo unspecified) yielded an inhibition at 6.25 µg/mL of 23%. The same measure, in the same setting: as for `OC(COC(c1ccccc1)c1cccc2ccccc12)CN1CCN(c2ccc(F)cc2)CC1` (stereo unspecified), the figure is 14%. Same read-out and setting: the figure for `COCCNCC(O)COC(c1ccncc1)c1cc(C)nc2ccc(Br)cc12` (stereo unspecified) is 19%; for `OC(COC(c1ccccc1)c1cccc2ccccc12)CN1CCN(c2ccc(Cl)cc2)CC1` (stereo unspecified) it is 5%; for `Cc1cc(C(OCC(O)CNc2ncn[nH]2)c2ccncc2)c2cc(Br)ccc2n1` (stereo in doubt; 12) [1-(1H-1,2,4-TRIAZOL-5-YLAMINO)-3-((6-BROMO-2-METHYLQUINOLIN-4-YL)(PYRIDIN-4-YL)METHOXY)PROPAN-2-OL (STRUCTURAL MIX)] it is 22%. Turning to `Cc1cc(C(OCC(O)CNc2ncn[nH]2)c2ccncc2)c2cc(Br)ccc2n1` (stereo in doubt; 13) [1-(1H-1,2,4-TRIAZOL-5-YLAMINO)-3-((6-BROMO-2-METHYLQUINOLIN-4-YL)(PYRIDIN-4-YL)METHOXY)PROPAN-2-OL (STRUCTURAL MIX)], the “inhibition (INH)” value in assay [5] turned out to be 15%.
